The values that follow come from ChEMBL document CHEMBL3217512, “Indole/triazole conjugates are selective inhibitors and inducers of bacterial biofilms” (Medchemcomm, 2013).

Data set [1] has as its system Acinetobacter baumannii. Kind of data set: Inhibition of biofilm formation in Acinetobacter baumannii 19606 at 150 uM after 24 hrs by crystal violet staining-based assay relative to control. The note with it: ATCC 19606 = CIP 70.34 = JCM 6841, 24 h. The class given is functional.
The subject of data set [2] is Staphylococcus aureus. Put plainly: Antimicrobial activity against methicillin-resistant Staphylococcus aureus BAA 44 assessed as effect on planktonic growth at IC50 after 2 to 24 hrs by colony count method. In kind it is organism-based. The note with it: in vivo.
Data set [3] deals with Staphylococcus aureus. Kind of data set: Inhibition of biofilm formation in Staphylococcus aureus 29213 at 150 uM after 24 hrs by crystal violet staining-based assay relative to control. In kind it is functional. The note with it: Staphylococcus aureus, 29213, 24 h.
The test system of data set [4] is Staphylococcus aureus. Put plainly: Inhibition of biofilm formation in methicillin-resistant Staphylococcus aureus BAA 44 at 150 uM after 24 hrs by crystal violet staining-based assay relative to control. In kind it is functional. The note with it: BAA 44, 24 h. Put shortly:
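Static biofilm development in MRSA, read out by crystal violet staining against an untreated control. Initial screen at 150 μM. Inhibitors then went to dose-response, with IC50 taken as the concentration giving 50% inhibition of biofilm growth. Induction was judged at 50 μM: under 50% induction counted as "inducer", over 50% as "strong inducer".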

In data set [5] the test system is Staphylococcus aureus. Put plainly: Antimicrobial activity against methicillin-resistant Staphylococcus aureus BAA 44 assessed as effect on planktonic growth at IC50 after 2 to 24 hrs. The note with it: in vivo. In kind it is organism-based.
Data set [6] deals with Escherichia coli. Kind of data set: Antimicrobial activity against Escherichia coli K-12 ER2718 assessed as effect on planktonic growth at IC50 after 2 to 24 hrs by colony count method. The class given is organism-based.
In data set [7] the test system is Acinetobacter baumannii. Kind of data set: Antimicrobial activity against Acinetobacter baumannii 19606 assessed as effect on planktonic growth at IC50 after 2 to 24 hrs. Set-up: species or system ATCC 19606.
Data set [8] deals with Staphylococcus aureus. Put plainly: Antimicrobial activity against Staphylococcus aureus 29213 assessed as effect on planktonic growth at IC50 after 2 to 24 hrs. The class given is organism-based. The note with it: in vivo.
Data set [9] has as its system Escherichia coli. Put plainly: Inhibition of biofilm formation in Escherichia coli K-12 ER2718 at 150 uM after 24 hrs by crystal violet staining-based assay relative to control. The note with it: K-12 ER2718, 24 h. In kind it is functional.
In data set [10] the test system is Escherichia coli. Kind of data set: Antimicrobial activity against Escherichia coli K-12 ER2718 assessed as effect on planktonic growth at IC50 after 2 to 24 hrs. In kind it is organism-based.
Data set [11] has as its system Acinetobacter baumannii. Put plainly: Antimicrobial activity against Acinetobacter baumannii 19606 assessed as effect on planktonic growth at IC50 after 2 to 24 hrs by colony count method. The arrangement: species or system ATCC 19606.
Data set [12] relates to Staphylococcus aureus. Put plainly: Antimicrobial activity against Staphylococcus aureus 29213 assessed as effect on planktonic growth at IC50 after 2 to 24 hrs by colony count method. The class given is organism-based. As to conditions: in vivo.
Data set [13] relates to Escherichia coli. Put plainly: Antimicrobial activity against Escherichia coli K-12 ER2718 assessed as effect on planktonic growth at PC25 after 2 to 24 hrs by colony count method. In kind it is organism-based.
The subject of data set [14] is Escherichia coli. Kind of data set: Antimicrobial activity against Escherichia coli K-12 ER2718 assessed as effect on planktonic growth at PC75 after 2 to 24 hrs by colony count method. In kind it is organism-based. As to conditions: in vivo.
Data set [15] deals with Escherichia coli. Put plainly: Antimicrobial activity against Escherichia coli K-12 ER2718 assessed as effect on planktonic growth at PC75 after 2 to 24 hrs. In kind it is organism-based. As to conditions: in vivo.
Data set [16] concerns Escherichia coli. Kind of data set: Antimicrobial activity against Escherichia coli K-12 ER2718 assessed as effect on planktonic growth at 50 uM after 2 to 24 hrs. In kind it is organism-based. Summed up:
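Growth curve analysis of planktonic bacteria with each biofilm inducer at 50 μM, used to assess toxicity.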

Data set [17] deals with Escherichia coli. Put plainly: Induction of biofilm formation in Escherichia coli K-12 ER2718 at 50 uM after 24 hrs by crystal violet staining-based assay relative to control. The class given is functional. Summed up: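 Static biofilm assay with compounds at 50 μM and crystal violet read-out, relative to an untreated control. Compounds increasing biofilm by less than 50% were called inducers, and by more than 50% strong inducers.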

Data set [18] concerns Escherichia coli. Kind of data set: Antimicrobial activity against Escherichia coli K-12 ER2718 assessed as effect on planktonic growth at PC50 after 2 to 24 hrs by colony count method. As to conditions: in vivo. In kind it is organism-based.
The test system of data set [19] is Escherichia coli. Put plainly: Antimicrobial activity against Escherichia coli K-12 ER2718 assessed as effect on planktonic growth at PC25 after 2 to 24 hrs. In kind it is organism-based.
For data set [20], the system named is Escherichia coli. Kind of data set: Antimicrobial activity against Escherichia coli K-12 ER2718 assessed as effect on planktonic growth at PC50 after 2 to 24 hrs. The class given is organism-based.

By inhibition is commonly meant the relative decrease from the control value, in per cent. Read a high inhibition as strong suppression. Turning to `O=C(NCCn1cc(Cc2c[nH]c3ccccc23)nn1)c1ccccc1`, the inhibition at 150 µM in the data set on Acinetobacter baumannii [1] is less than 5%; with Staphylococcus aureus [3], 23%; with Staphylococcus aureus [4], less than 5%; in the data set with Escherichia coli [9], less than 5%. Also, the Activity entry with Staphylococcus aureus [2], with Staphylococcus aureus [5], in the data set with Escherichia coli [6], with Acinetobacter baumannii [7], with Staphylococcus aureus [8] and in the data set on Escherichia coli [10] was “Non-toxic” throughout. Further, the Activity entry in the data set on Acinetobacter baumannii [11] and with Staphylococcus aureus [12] was “Non-toxic” in each case.

`COc1ccc(CNC(=O)Cn2cc(Cc3c[nH]c4ccccc34)nn2)cc1`: the inhibition at 150 µM is 20% in the data set with Acinetobacter baumannii [1], less than 5% in the data set with Staphylococcus aureus [3], less than 5% with Staphylococcus aureus [4] and less than 5% in the data set with Escherichia coli [9]. Moreover, the Activity entry with Staphylococcus aureus [2], with Staphylococcus aureus [5], in the data set on Escherichia coli [6], in the data set on Acinetobacter baumannii [7], in the data set on Staphylococcus aureus [8] and in the data set with Escherichia coli [10] was “Non-toxic” in each case. The Activity result in the data set with Acinetobacter baumannii [11] and in the data set with Staphylococcus aureus [12] was “Non-toxic” each time.

On to `O=C(Cn1cc(Cc2c[nH]c3ccccc23)nn1)Nc1ccccc1`, for which the inhibition at 150 µM in the data set on Acinetobacter baumannii [1], with Staphylococcus aureus [3] and in the data set with Staphylococcus aureus [4] was less than 5% throughout. In addition, the Activity entry in the data set with Staphylococcus aureus [2], in the data set with Escherichia coli [13], in the data set with Escherichia coli [14], in the data set with Staphylococcus aureus [5], in the data set on Escherichia coli [15] and in the data set with Escherichia coli [16] was “Non-toxic” each time. The Activity entry in the data set with Escherichia coli [6] was “Non-toxic”; in the data set on Acinetobacter baumannii [7], “Non-toxic”; in the data set on Escherichia coli [17], less than 50%; in the data set with Staphylococcus aureus [8], “Non-toxic”; in the data set on Escherichia coli [18], “Non-toxic”; in the data set with Escherichia coli [10], “Non-toxic”. Moreover, the Activity result in the data set with Escherichia coli [19], in the data set on Acinetobacter baumannii [11], with Staphylococcus aureus [12] and in the data set with Escherichia coli [20] was “Non-toxic” each time.

Consider `CCCCCCNC(=O)Cn1cc(Cc2csc3ccccc23)nn1`, for which the inhibition at 150 µM in the data set on Acinetobacter baumannii [1] is 20%; in the data set with Staphylococcus aureus [3], less than 5%; in the data set on Staphylococcus aureus [4] it was less than 5%; in the data set on Escherichia coli [9] it was less than 5%. Moreover, the Activity result in the data set on Staphylococcus aureus [2], in the data set on Staphylococcus aureus [5], in the data set with Escherichia coli [6], in the data set with Acinetobacter baumannii [7], in the data set with Staphylococcus aureus [8] and with Escherichia coli [10] was “Non-toxic” in each case. Moreover, the Activity entry in the data set on Acinetobacter baumannii [11] and with Staphylococcus aureus [12] was “Non-toxic” each time.

Turning to `CCCCCCc1ccc(C(=O)NCCn2cc(Cc3csc4ccccc34)nn2)cc1`, the inhibition at 150 µM in the data set on Acinetobacter baumannii [1], in the data set on Staphylococcus aureus [3], in the data set with Staphylococcus aureus [4] and in the data set with Escherichia coli [9] was less than 5% in each case. Further, the Activity entry in the data set on Staphylococcus aureus [2], in the data set with Staphylococcus aureus [5], with Escherichia coli [6], in the data set with Acinetobacter baumannii [7], in the data set on Staphylococcus aureus [8] and in the data set on Escherichia coli [10] was “Non-toxic” each time. For the same compound, the Activity result in the data set on Acinetobacter baumannii [11] and in the data set on Staphylococcus aureus [12] was “Non-toxic” each time.

`CCCCCCNC(=O)Cn1cc(Cc2c[nH]c3ccccc23)nn1`: the figures for the inhibition at 150 µM in the data set with Acinetobacter baumannii [1], in the data set with Staphylococcus aureus [3] and in the data set with Staphylococcus aureus [4] were 25%, less than 5% and less than 5%, respectively. In addition, the Activity entry with Staphylococcus aureus [2], with Escherichia coli [13], with Escherichia coli [14], in the data set on Staphylococcus aureus [5], with Escherichia coli [15] and in the data set on Escherichia coli [16] was “Non-toxic” each time. The Activity result in the data set with Escherichia coli [6] is given as “Non-toxic”; with Acinetobacter baumannii [7] it was “Non-toxic”; in the data set with Escherichia coli [17], less than 50%; in the data set with Staphylococcus aureus [8], “Non-toxic”; in the data set with Escherichia coli [18], “Non-toxic”; in the data set with Escherichia coli [10], “Non-toxic”. Also, the Activity entry in the data set on Escherichia coli [19], in the data set with Acinetobacter baumannii [11], with Staphylococcus aureus [12] and in the data set with Escherichia coli [20] was “Non-toxic” throughout.

Consider `O=C(NCCn1cc(Cc2csc3ccccc23)nn1)c1ccccc1`, for which the inhibition at 150 µM was less than 5% in the data set on Acinetobacter baumannii [1], less than 5% with Staphylococcus aureus [3], less than 5% in the data set with Staphylococcus aureus [4] and 14% with Escherichia coli [9]. For the same compound, the Activity entry with Staphylococcus aureus [2], in the data set on Staphylococcus aureus [5], with Escherichia coli [6], in the data set on Acinetobacter baumannii [7], in the data set on Staphylococcus aureus [8] and in the data set on Escherichia coli [10] was “Non-toxic” in each case. Further, the Activity result with Acinetobacter baumannii [11] and in the data set with Staphylococcus aureus [12] was “Non-toxic” in each case.

Consider `CCCCCCc1ccc(C(=O)NCCn2cc(Cc3c(Br)[nH]c4ccccc34)nn2)cc1`, for which the values for the inhibition at 150 µM with Acinetobacter baumannii [1], in the data set with Staphylococcus aureus [3] and with Staphylococcus aureus [4] were 22%, 40% and 25%, respectively. In addition, the Activity entry in the data set with Staphylococcus aureus [2], with Escherichia coli [13], with Escherichia coli [14], with Staphylococcus aureus [5], in the data set on Escherichia coli [15] and in the data set with Escherichia coli [16] was “Non-toxic” in each case. The Activity result in the data set on Escherichia coli [6] was “Non-toxic”; in the data set on Acinetobacter baumannii [7], “Non-toxic”; in the data set with Escherichia coli [17], less than 50%; in the data set with Staphylococcus aureus [8], “Non-toxic”; with Escherichia coli [18] it was “Non-toxic”; in the data set on Escherichia coli [10], “Non-toxic”. Further, the Activity result in the data set on Escherichia coli [19], in the data set with Acinetobacter baumannii [11], with Staphylococcus aureus [12] and with Escherichia coli [20] was “Non-toxic” in each case.

As to `COc1ccc(CNC(=O)Cn2cc(Cc3csc4ccccc34)nn2)cc1`, the inhibition at 150 µM is 20% in the data set on Acinetobacter baumannii [1], less than 5% in the data set on Staphylococcus aureus [3], less than 5% in the data set with Staphylococcus aureus [4] and less than 5% with Escherichia coli [9]. In addition, the Activity result in the data set on Staphylococcus aureus [2], in the data set on Staphylococcus aureus [5], in the data set on Escherichia coli [6], in the data set with Acinetobacter baumannii [7], in the data set on Staphylococcus aureus [8] and with Escherichia coli [10] was “Non-toxic” each time. The Activity result with Acinetobacter baumannii [11] and in the data set with Staphylococcus aureus [12] was “Non-toxic” each time.
